How the values were obtained:
[1] = organism: Mus musculus; assay: Maximum tolerated dose against L1210 leukemia in mice; format: functional
Method in brief: (§1)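 Sub-acute toxicity was tested in healthy, non-tumour-bearing CD2F1 females (12–16 weeks, 25–27 g), given a single ip injection or oral gavage and observed for 45 days. Mortality was pooled from 3–6 experiments, usually 4–7 dose levels, with ≥5 mice per group. Litchfield–Wilcoxon log-dose curves were fitted. LD50 (with 95% confidence limits) and LD5 (taken as MTD) were estimated graphically.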

[2] = Therapeutic index represented as LD50/ED50 was determined
[3] = organism: Mus musculus; assay: Effective dose that produce antitumor activity against L1210 leukemia in mice; format: functional
Method in brief: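 CD2F1 mice were inoculated ip with 10^5 ascitic L1210 cells in PBS and given a single ip dose on day 3 (advanced disease), following NIH/NCI in vivo screening protocols. ILS was calculated as T/C × 100 − 100 from average survival times. ED50, the dose giving 50% ILS, was read graphically from least-squares dose–effect curves.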

[4] = Dose required to kill 50% of healthy, non-tumour-bearing mice (LD50); conditions: mouse, in vivo; method in brief: as §1

| SMILES | MTD [1] | TI [2] | ED50 [3] | LD50 [4] |
| --- | --- | --- | --- | --- |
| O=[P@]1(NCCCl)OCCCN1CCBr | 230 mg/kg | 13.6 Ratio | 21.3 mg/kg | 289 mg/kg |
| [2H]C([2H])(CCl)N[P@]1(=O)OCCCN1C([2H])([2H])CBr | 196 mg/kg | 17.7 Ratio | 15 mg/kg | 265 mg/kg |
| O=P1(NCCCl)OCCCN1CCBr (stereo not drawn) | 236 mg/kg | 9.3 Ratio | 34.3 mg/kg | 320 mg/kg |
| [2H]C([2H])(CCl)NP1(=O)OCCCN1C([2H])([2H])CCl (stereo not drawn) |  |  | 67.8 mg/kg |  |
| [2H]C([2H])(CCl)NP1(=O)OCCCN1C([2H])([2H])CBr (stereo not drawn) |  |  | 23.6 mg/kg |  |
| O=P1(NCCCl)OCCCN1CCCl (stereo not drawn) [IFOSFAMIDE] | 518 mg/kg | 7.1 Ratio | 96.4 mg/kg | 687 mg/kg |

Source: ChEMBL document CHEMBL1135044, “Studies on the side-chain hydroxylation of ifosfamide and its bromo analogue” (Bioorg Med Chem Lett, 2002)
